ChEMBL document CHEMBL1649200, “Concurrent titration and determination of antibiotic resistance in ureaplasma species with identification of novel point mutations in genes associated with resistance” (2009)
≈ marks a conversion by molar mass, not a printed value.

What was measured:
Type in all cases: functional
[1] = test system: Ureaplasma urealyticum; assay: Antimicrobial activity against Ureaplasma urealyticum isolate HPA6 after 48 hrs by modified broth microdilution technique; details: isolate HPA6, 48 h
Summary of the method: (§1)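 Full-plate broth microdilution in ureaplasma selective medium (10% porcine serum, urea, phenol red, starting pH 6.65). A doubling-dilution antibiotic gradient from 64 to 0.0625 mg/liter is run, with an antibiotic-free column. An overnight culture of unknown CCU is added 1:10, then titrated 10-fold at right angles. Plates are sealed and held 48 h at 37°C. The MIC is the lowest concentration preventing colour change, read at 10⁴ CCU relative to the antibiotic-free control.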

[2] = test system: Ureaplasma parvum; assay: Antimicrobial activity against Ureaplasma parvum SV1 isolate UHWO10 after 48 hrs by modified broth microdilution technique; details: SV1 isolate UHWO10, 48 h; summary of the method: as §1
[3] = test system: Ureaplasma parvum; assay: Antimicrobial activity against Ureaplasma parvum SV1 isolate UHWQ3 after 48 hrs by modified broth microdilution technique; details: SV1 isolate UHWQ3, 48 h; summary of the method: as §1
[4] = test system: Ureaplasma urealyticum; assay: Antimicrobial activity against Ureaplasma urealyticum isolate HPA12 after 48 hrs by modified broth microdilution technique; details: isolate HPA12, 48 h; summary of the method: as §1
[5] = test system: Ureaplasma parvum; assay: Antimicrobial activity against Ureaplasma parvum SV6 isolate HPA23 after 48 hrs by modified broth microdilution technique; details: SV6 isolate HPA23, 48 h; summary of the method: as §1
[6] = test system: Ureaplasma urealyticum; assay: Antimicrobial activity against Ureaplasma urealyticum isolate HPA3 after 48 hrs by modified broth microdilution technique; details: isolate HPA3, 48 h; summary of the method: as §1
[7] = test system: Ureaplasma urealyticum; assay: Antimicrobial activity against Ureaplasma urealyticum isolate HPA20 after 48 hrs by modified broth microdilution technique; details: isolate HPA20, 48 h; summary of the method: as §1
[8] = test system: Ureaplasma urealyticum; assay: Antimicrobial activity against Ureaplasma urealyticum isolate HPA17 after 48 hrs by modified broth microdilution technique; details: isolate HPA17, 48 h; summary of the method: as §1
[9] = test system: Ureaplasma parvum; assay: Antimicrobial activity against Ureaplasma parvum isolate UHWJM after 48 hrs by modified broth microdilution technique; summary of the method: as §1
[10] = test system: Ureaplasma parvum; assay: Antimicrobial activity against Ureaplasma parvum isolate UHWP2 after 48 hrs by modified broth microdilution technique; details: isolate UHWP2, 48 h; summary of the method: as §1
[11] = test system: Ureaplasma parvum; assay: Antimicrobial activity against Ureaplasma parvum SV1 isolate HPA18 after 48 hrs by modified broth microdilution technique; details: SV1 isolate HPA18, 48 h; summary of the method: as §1
[12] = test system: Ureaplasma parvum; assay: Antimicrobial activity against Ureaplasma parvum SV14 isolate HPA32 after 48 hrs by modified broth microdilution technique; details: SV14 isolate HPA32, 48 h; summary of the method: as §1
[13] = test system: Ureaplasma parvum; assay: Antimicrobial activity against Ureaplasma parvum SV9 containing tetM gene; summary of the method: as §1

| SMILES | MIC [1] | MIC [2] | MIC [3] | MIC [4] | MIC [5] | MIC [6] | MIC [7] | MIC [8] | MIC [9] | MIC [10] | MIC [11] | MIC [12] | MIC [13] |
| --- | --- | --- | --- | --- | --- | --- | --- | --- | --- | --- | --- | --- | --- |
| CC[C@H]1OC(=O)[C@H](C)[C@@H](O[C@H]2C[C@@](C)(OC)[C@@H](O)[C@H](C)O2)[C@H](C)[C@@H](O[C@@H]2O[C@H](C)C[C@H](N(C)C)[C@H]2O)[C@](C)(O)C[C@@H](C)CN(C)[C@H](C)[C@@H](O)[C@]1(C)O [AZITHROMYCIN] | < 0.25 µg/mL | 2 µg/mL (≈ 2.67 µM) | < 0.25 µg/mL | < 0.25 µg/mL | < 0.25 µg/mL | 0.5 µg/mL (≈ 0.668 µM) | < 0.25 µg/mL | 0.5 µg/mL (≈ 0.668 µM) | < 0.25 µg/mL | < 0.25 µg/mL | < 0.25 µg/mL | < 0.25 µg/mL | – |
| O=C(O)c1cn(C2CC2)c2cc(N3CCNCC3)c(F)cc2c1=O [CIPROFLOXACIN] | 4 µg/mL (≈ 12.1 µM) | 4 µg/mL (≈ 12.1 µM) | 4 µg/mL (≈ 12.1 µM) | 4 µg/mL (≈ 12.1 µM) | < 2 µg/mL | 4 µg/mL (≈ 12.1 µM) | 4 µg/mL (≈ 12.1 µM) | 4 µg/mL (≈ 12.1 µM) | 4 µg/mL (≈ 12.1 µM) | 4 µg/mL (≈ 12.1 µM) | 8 µg/mL (≈ 24.1 µM) | < 2 µg/mL | – |
| CC[C@H]1OC(=O)[C@H](C)[C@@H](O[C@H]2C[C@@](C)(OC)[C@@H](O)[C@H](C)O2)[C@H](C)[C@@H](O[C@@H]2O[C@H](C)C[C@H](N(C)C)[C@H]2O)[C@](C)(OC)C[C@@H](C)C(=O)[C@H](C)[C@@H](O)[C@]1(C)O [CLARITHROMYCIN] | < 0.125 µg/mL | 4 µg/mL (≈ 5.35 µM) | < 0.125 µg/mL | < 0.125 µg/mL | < 0.125 µg/mL | < 0.125 µg/mL | < 0.125 µg/mL | < 0.125 µg/mL | < 0.125 µg/mL | < 0.125 µg/mL | < 0.125 µg/mL | < 0.125 µg/mL | – |
| C[C@H]1c2cccc(O)c2C(=O)C2=C(O)[C@]3(O)C(=O)C(C(N)=O)=C(O)[C@@H](N(C)C)[C@@H]3[C@@H](O)[C@@H]21.O [DOXYCYCLINE] | 0.5 µg/mL | 0.25 µg/mL | 0.25 µg/mL | 0.5 µg/mL | 16 µg/mL | 0.5 µg/mL | 0.5 µg/mL | 0.25 µg/mL | 0.5 µg/mL | 0.5 µg/mL | 0.25 µg/mL | 0.25 µg/mL | 64 µg/mL |
| CC[C@H]1OC(=O)[C@H](C)[C@@H](O[C@H]2C[C@@](C)(OC)[C@@H](O)[C@H](C)O2)[C@H](C)[C@@H](O[C@@H]2O[C@H](C)C[C@H](N(C)C)[C@H]2O)[C@](C)(O)C[C@@H](C)C(=O)[C@H](C)[C@@H](O)[C@]1(C)O [ERYTHROMYCIN] | 8 µg/mL (≈ 10.9 µM) | > 64 µg/mL | 4 µg/mL (≈ 5.45 µM) | 8 µg/mL (≈ 10.9 µM) | 4 µg/mL (≈ 5.45 µM) | 4 µg/mL (≈ 5.45 µM) | 8 µg/mL (≈ 10.9 µM) | 8 µg/mL (≈ 10.9 µM) | 4 µg/mL (≈ 5.45 µM) | 4 µg/mL (≈ 5.45 µM) | 4 µg/mL (≈ 5.45 µM) | 8 µg/mL (≈ 10.9 µM) | 4 µg/mL (≈ 5.45 µM) |
| CN(C)[C@@H]1C(O)=C(C(N)=O)C(=O)[C@@]2(O)C(O)=C3C(=O)c4c(O)cccc4[C@@](C)(O)[C@H]3C[C@@H]12 [TETRACYCLINE] | 2 µg/mL (≈ 4.5 µM) | 1 µg/mL (≈ 2.25 µM) | 1 µg/mL (≈ 2.25 µM) | 2 µg/mL (≈ 4.5 µM) | 64 µg/mL (≈ 144 µM) | 2 µg/mL (≈ 4.5 µM) | 2 µg/mL (≈ 4.5 µM) | 1 µg/mL (≈ 2.25 µM) | 2 µg/mL (≈ 4.5 µM) | 2 µg/mL (≈ 4.5 µM) | 2 µg/mL (≈ 4.5 µM) | 1 µg/mL (≈ 2.25 µM) | > 64 µg/mL |
